The source made the active and inactive calls. No cut-off for these calls is given here.
How the values were obtained:
C-33-A [1] = test: Antiproliferative activity against human C33A cells assessed as reduction in cell viability after 24 hrs by CellTiter-Glo assay; assay type: functional, cell-based
Outline: (§1)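 ATP-based luminescent viability readout. Cells were grown in DMEM with 10% FBS, 2 mM L-glutamine and penicillin-streptomycin at 37 °C, 5% CO2. 2 × 10^4 cells/well were seeded, then exposed the next day to 0–40 μM for 24, 48 or 72 h. % viability = 100 × treated/control. IC50 was fitted from a sigmoid dose-response curve. Run at least three times in quadruplicate; mean ± SEM.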

SiHa [2] = test: Antiproliferative activity against human SiHa cells assessed as reduction in cell viability after 24 hrs by CellTiter-Glo assay; assay type: functional, cell-based; outline: as §1
HeLa [3] = test: Antiproliferative activity against human HeLa cells assessed as reduction in cell viability after 48 hrs by CellTiter-Glo assay; assay type: functional, cell-based; outline: as §1
SiHa [4] = test: Antiproliferative activity against human SiHa cells assessed as reduction in cell viability after 72 hrs by CellTiter-Glo assay; assay type: functional, cell-based; outline: as §1
Keratinocyte = test: Cytotoxicity against human Keratinocytes assessed as reduction in cell viability 2 to 4 uM incubated up to 72 hrs by CellTiter-Glo assay; assay type: cell-based
C-33-A [5] = test: Cell cycle arrest in human C33A cells assessed as accumulation at G0/G1 phase at 4 uM after 24 hrs by propidium iodide staining based flow cytometric analysis (reference value: 58.4%); assay type: functional
Outline: (§2)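 Cells in DMEM/10% FBS at 37 °C, 5% CO2 were given 4 μM for 24, 48 or 72 h, with DMSO as control. After trypsinization they were fixed in chilled 70% ethanol on ice for 30 min, treated with RNase A (1 mg/mL) for 30 min at room temperature, and stained with PI (20 μg/mL). At least 10 000 events were read by flow cytometry to give sub-G1, G0/G1, S and G2/M fractions; mean ± SEM.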

C-33-A [6] = test: Cell cycle arrest in human C33A cells assessed as accumulation at G0/G1 phase at 4 uM after 48 hrs by propidium iodide staining based flow cytometric analysis (reference value: 54.6%); assay type: functional; outline: as §2
C-33-A [7] = test: Cell cycle arrest in human C33A cells assessed as accumulation at G2/M phase at 4 uM after 48 hrs by propidium iodide staining based flow cytometric analysis (reference value: 26.7%); assay type: functional; outline: as §2
C-33-A [8] = test: Cell cycle arrest in human C33A cells assessed as accumulation at G2/M phase at 4 uM after 72 hrs by propidium iodide staining based flow cytometric analysis (reference value: 25.2%); assay type: functional; outline: as §2
SiHa [9] = test: Cell cycle arrest in human SiHa cells assessed as accumulation at G0/G1 phase at 4 uM after 24 hrs by propidium iodide staining based flow cytometric analysis (reference value: 69.9%); assay type: functional; outline: as §2
SiHa [10] = test: Cell cycle arrest in human SiHa cells assessed as accumulation at G2/M phase at 4 uM after 24 hrs by propidium iodide staining based flow cytometric analysis (reference value: 17%); assay type: functional; outline: as §2
HeLa [11] = test: Cell cycle arrest in human HeLa cells assessed as accumulation at G2/M phase at 4 uM after 24 hrs by propidium iodide staining based flow cytometric analysis (reference value: 16.4%); assay type: functional; outline: as §2
HeLa [12] = test: Cell cycle arrest in human HeLa cells assessed as accumulation at Sub G1 phase at 4 uM after 72 hrs by propidium iodide staining based flow cytometric analysis (reference value: 3.5%); assay type: functional; outline: as §2
C-33-A [13] = test: Induction of apoptosis in human C33A cells assessed as viable cells at 4 uM after 48 hrs by Annexin V-FITC/PI double staining based flow cytometric analysis (reference value: 82.8%); assay type: functional; conditions: read-out: Activity
SiHa [14] = test: Induction of apoptosis in human SiHa cells assessed as early apoptotic cells at 4 uM after 48 hrs by Annexin V-FITC/PI double staining based flow cytometric analysis (reference value: 2.4%); assay type: functional
SiHa [15] = test: Cell cycle arrest in human SiHa cells assessed as increase in accumulation at G0/G1 phase at 4 uM incubated for 24 hrs by propidium iodide staining based flow cytometric analysis; assay type: functional
Outline: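 Cells in DMEM with 10% FBS, 2 mM L-glutamine, pen-strep, 37 °C, 5% CO2; seeded and left overnight, then treated at 4 μM with DMSO as control. Harvested by trypsin at 24, 48 or 72 h, fixed in chilled 70% ethanol 30 min on ice, RNase A (1 mg/mL) 30 min at room temperature, PI (20 μg/mL). Flow cytometry, ≥10 000 events, G0/G1, S, G2/M fractions; mean ± SEM.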

C-33-A [16] = test: Induction of apoptosis in human C33A cells assessed as apoptotic cells at 4 uM after 48 hrs by Annexin V-FITC/PI double staining based flow cytometric analysis (reference value: 17.3%); assay type: functional
Ca-Ski = test: Induction of apoptosis in human CaSki cells assessed as apoptotic cells at 4 uM after 48 hrs by Annexin V-FITC/PI double staining based flow cytometric analysis (reference value: […]); assay type: functional
[17] = target: T1, Protein E7 (Human papillomavirus 16) (UniProt P03129); test: Inhibition of Human papillomavirus type16 derived E7 in human SiHa cells assessed as decrease in phosphorylation of Rb at 2 to 4 uM after 48 hrs by Western blot analysis; assay type: cell-based
T1 sequence (whole entry): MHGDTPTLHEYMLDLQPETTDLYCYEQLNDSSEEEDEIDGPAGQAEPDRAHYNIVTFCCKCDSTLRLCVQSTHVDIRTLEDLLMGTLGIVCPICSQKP
Outline: (§3)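 Cells were seeded at 1 × 10^6 per 100 mm dish and treated next day with 2 or 4 μM for 48 h. They were trypsinised, PBS-washed and lysed in RIPA with protease inhibitors. Equal protein was run on SDS-PAGE and transferred to PVDF. Primary antibodies were used at 1:500, with BSA 3% for blocking and antibodies for CK2α, Rb and pRb, otherwise 5% milk in TBST. HRP secondary at 1:2000, chemiluminescence detection.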

[18] = target: Protein E6 (Human papillomavirus 16) (UniProt P03126); test: Inhibition of Human papillomavirus type16 derived E6 in human CaSki cells assessed as increase in p21 protein expression at 2 to 4 uM after 48 hrs by Western blot analysis; assay type: cell-based; conditions: Ca-Ski; outline: as §3
Chain of Protein E6 (Human papillomavirus 16) (P03126 whole entry): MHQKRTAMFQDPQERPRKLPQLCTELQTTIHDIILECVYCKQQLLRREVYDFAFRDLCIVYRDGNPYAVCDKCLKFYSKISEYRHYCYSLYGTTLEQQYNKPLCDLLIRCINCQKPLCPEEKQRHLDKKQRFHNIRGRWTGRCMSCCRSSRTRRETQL

[19] = target: T1, Protein E7 (Human papillomavirus 16); test: Inhibition of Human papillomavirus type16 derived E7 in human CaSki cells assessed as decrease in cyclin-D1 protein expression at 2 to 4 uM after 48 hrs by Western blot analysis; assay type: cell-based; conditions: Ca-Ski; outline: as §3
[20] = target: T2, Homeobox protein SIX1 (Homo sapiens) (UniProt Q15475); test: Inhibition of SIX1 in human C33A cells at 2 to 4 uM after 48 hrs by Western blot analysis; assay type: cell-based; conditions: C-33-A; outline: as §3
T2 sequence (whole entry): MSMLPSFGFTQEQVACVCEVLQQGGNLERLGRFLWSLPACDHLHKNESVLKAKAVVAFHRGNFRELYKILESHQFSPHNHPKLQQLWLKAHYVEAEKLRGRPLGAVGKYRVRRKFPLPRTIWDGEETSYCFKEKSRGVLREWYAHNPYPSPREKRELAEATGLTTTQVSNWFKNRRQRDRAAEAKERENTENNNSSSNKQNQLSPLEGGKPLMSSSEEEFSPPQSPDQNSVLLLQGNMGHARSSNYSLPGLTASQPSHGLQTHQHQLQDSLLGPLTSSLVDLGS

[21] = target: T2, Homeobox protein SIX1 (Homo sapiens); test: Inhibition of SIX1 in human HeLa cells at 2 to 4 uM after 48 hrs by Western blot analysis; assay type: cell-based; outline: as §3

O[C@]12C=C(c3nccc4c3[nH]c3ccccc34)[C@@H]3CCN(CCCC/C=C\CC1)C[C@@]31C[C@@H]3/C=C\CCCCN3[C@H]12 [MANZAMINE A]
IC50 (C-33-A [1]): 5.2 µM | IC50 (SiHa [2]): 19.9 µM | IC50 (HeLa [3]): 4 µM | IC50 (SiHa [4]): 4.1 µM | Activity (Keratinocyte): Non-Toxic | Activity (C-33-A [5]): 58.5% | Activity (C-33-A [6]): 44.2% | Activity (C-33-A [7]): 18.3% | Activity (C-33-A [8]): 19.3% | Activity (SiHa [9]): 85.3% | Activity (SiHa [10]): 9.2% | Activity (HeLa [11]): 13.8% | Activity (HeLa [12]): 24.3% | viability at 4 µM (C-33-A [13]): 63.6% | Activity (SiHa [14]): 27% | fold change (FC) (SiHa [15]): 1.2 | Activity (C-33-A [16]): 36.5% | Activity (Ca-Ski): 23.2% | inhibition [17]: Active | inhibition [18]: Active | inhibition [19]: Active | inhibition [20]: Active | inhibition [21]: Active

From ChEMBL document CHEMBL4602675, “The Marine Natural Product Manzamine A Inhibits Cervical Cancer by Targeting the SIX1 Protein” (J Nat Prod, 2020)
